Measurements as given in PubChem BioAssay AID493082 (Broad Institute, 2011).
Inconclusive results are not listed. The source made the active and inactive calls.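 How the source made its calls: active means compounds whose fitted half-maximal growth inhibition concentration is at most ten times the top valid dose; inconclusive means flat curve with 30 to 70% inhibition, or poor fit; inactive means the rest.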

Test system: C. albicans CaCi-8 + fluconazole, Alamar Blue growth, 48 h
Experiment: growth inhibition of drug-resistant Candida albicans, dose response, Alamar Blue, 48 h, dry powder (AID 493082)
Details: not given
Outline: (§1)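 system = C. albicans CaCi-8, fluconazole-resistant clinical isolate | buffer or medium = RPMI 1640 defined medium, MOPS, glucose, uridine | probe or stimulus = fluconazole co-treatment at 8 µg/mL alongside compound | schedule = 48 h static 37 °C compound exposure, 2 h Alamar Blue | detection = Alamar Blue fluorescence, Ex 544/Em 590 nm | read-out = fungal growth or viability, lower signal indicating inhibition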

Q: With `COC(=O)Cn1nc(-c2ccccc2)c2ccccc21` as the molecule, how does the AC50 read?
A: 2.33 µM

Q: For `CC1CCN(C(=O)Cn2c3ccccc3c3nc4n(c(=O)c32)CCS4)CC1`, which AC50 is on record?
A: 2.06 µM

Q: With `O=C(Cn1c2ccccc2c2nc3n(c(=O)c21)CCS3)N1CCOCC1` as the molecule, how does the AC50 read?
A: 7.67 µM

Q: Which AC50 does the source give for `O=C(Cn1c2ccc(F)cc2c2nc3n(c(=O)c21)CCS3)N1CCCC1` here?
A: 0.907 µM

Q: With `COC(=O)Cn1nc(-c2cccc(F)c2)c2ccccc21` as the molecule, how does the AC50 read?
A: 14 µM

Q: With `COC(=O)Cn1nc(-c2ccc(F)cc2)c2ccccc21` as the molecule, how does the AC50 read?
A: 16.1 µM

Q: With `COC(=O)Cn1c(-c2ccccc2)nc2ccccc21` as the molecule, how does the AC50 read?
A: 16.7 µM

Q: With `CCN(CC)C(=O)Cn1c2ccccc2c2nc3n(c(=O)c21)CCS3` as the molecule, how does the AC50 read?
A: 10 µM

Q: For `O=C(Cn1c2ccccc2c2nc3n(c(=O)c21)CCS3)N1CCCCC1`, which AC50 is on record?
A: 4.91 µM

Q: For `COC(=O)Cn1nc(-c2ccc(C#N)cc2)c2ccccc21`, which AC50 is on record?
A: 20 µM

Q: For `COC(=O)Cn1nc(-c2ccccc2C)c2ccccc21`, which AC50 is on record?
A: 8.07 µM

Q: With `COC(=O)Cn1nc(I)c2ccccc21` as the molecule, how does the AC50 read?
A: 18.8 µM

Q: For `O=C(Cn1c2ccccc2c2nc3n(c(=O)c21)CCS3)N1CCCC1`, which AC50 is on record?
A: 3.83 µM

Test system: not listed separately
Experiment: as above
Details: C. albicans CaCi-8 + fluconazole, Alamar Blue growth, 48 h; at 26 µM (top of the series)
Outline: as §1

Q: For `COC(=O)C(C)(C)n1nc(-c2ccccc2)c2ccccc21`, which activity change, negative = inhibition is on record?
A: -6.76% (inactive)

Q: Which activity change, negative = inhibition does the source give for `COC(=O)Cn1nc(-c2ccccc2)c2ccc(C(F)(F)F)cc21` here?
A: -34.9% (inactive)

Q: Which activity change, negative = inhibition does the source give for `O=C(Cn1c2ccc(F)cc2c2nc3n(c(=O)c21)CCS3)N1CCCCC1` here?
A: 12.2% (inactive)

Q: For `O=C1OCCC1n1nc(-c2ccccc2)c2ccccc21` (centres undefined), which activity change, negative = inhibition is on record?
A: -19.7% (inactive)

Q: For `O=C(Cn1nc(-c2ccccc2)c2ccccc21)OC1CCC1`, which activity change, negative = inhibition is on record?
A: -21.3% (inactive)

Q: Which activity change, negative = inhibition does the source give for `O=C(O)Cn1nc(-c2ccccc2)c2ccccc21` here?
A: -8.51% (inactive)

Q: For `O=C(Cn1c2ccc(F)cc2c2nc3n(c(=O)c21)CCS3)N1CCCCCC1`, which activity change, negative = inhibition is on record?
A: 3.17% (inactive)

Q: Which activity change, negative = inhibition does the source give for `CCN(CC)C(=O)Cn1c2ccc(F)cc2c2nc3n(c(=O)c21)CCS3` here?
A: 24.6% (inactive)

Q: For `O=C(Cn1c2ccccc2c2ccncc21)N1CCCCC1`, which activity change, negative = inhibition is on record?
A: -24.1% (inactive)

Q: Which activity change, negative = inhibition does the source give for `COC(=O)Cn1nc(-c2ccccc2)c2cccc(C(F)(F)F)c21` here?
A: -12% (inactive)

Q: With `CCCCn1nc(-c2ccccc2)c2ccccc21` as the molecule, how does the activity change, negative = inhibition read?
A: 19.1% (inactive)
